In ChEMBL document CHEMBL2010794, “Discovery of nor-seco himbacine analogs as thrombin receptor antagonists” (Bioorg Med Chem Lett, 2012):
Active and inactive are the calls of the source. The rule behind the calls is not given here.

Experiments:
[1] = AUC (0 to 24 hrs) in cynomolgus monkey plasma at 1 mg/kg, po; assay type: ADME, organism-based, Macaca fascicularis; parameters: time < 24 hr, dose 1 mg/kg, route oral
[2] = biological target: T1, Proteinase-activated receptor 1 (Homo sapiens, UniProt P25116); experiment: Displacement of [3H]haTRAP from human PAR1 after 1 hr by TopCount scintillation counting; settings: read-out: IC50
T1 sequence (P25116 whole entry): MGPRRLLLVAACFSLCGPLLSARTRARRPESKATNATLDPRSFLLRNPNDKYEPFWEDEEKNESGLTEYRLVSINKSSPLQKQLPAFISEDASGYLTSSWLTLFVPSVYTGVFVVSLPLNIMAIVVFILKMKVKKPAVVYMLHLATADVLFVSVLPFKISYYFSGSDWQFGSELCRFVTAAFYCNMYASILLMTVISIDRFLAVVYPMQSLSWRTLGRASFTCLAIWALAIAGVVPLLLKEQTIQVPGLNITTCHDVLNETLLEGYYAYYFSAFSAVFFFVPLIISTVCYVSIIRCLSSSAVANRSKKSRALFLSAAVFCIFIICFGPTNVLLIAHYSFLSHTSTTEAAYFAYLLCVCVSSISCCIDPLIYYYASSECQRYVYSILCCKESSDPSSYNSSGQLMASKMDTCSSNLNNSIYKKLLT
Method in brief: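 PAR-1 receptors isolated from human platelets; competition binding against [³H]haTRAP radioligand; values expressed as IC₅₀ (nM).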

[3] = AUC (0 to 6 hrs) in rat at 10 mg/kg, po; assay type: ADME, organism-based; parameters: time < 6 hr, dose 10 mg/kg, route oral; settings: plasma
Method in brief: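 Rats given a single 10 mg/kg oral dose in 0.4% methylcellulose; plasma levels followed up to 6 h; AUC from 0 to 6 h reported in ng h/mL.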

Cynomolgus monkey [4] = experiment: Ex-vivo inhibition of PAR1 in cynomolgus monkey assessed as inhibition of haTRAP-induced platelet aggregation at 3 mg/kg, po at 24 hrs by aggregometry; assay type: functional; settings: Macaca fascicularis
Method in brief: (§1)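 Cynomolgus monkeys dosed orally in 20% PEG-HPBCD (hydrochloride salt for the 7a-hydroxy series); blood sampled at various times up to 24 h; haTRAP added to whole blood at 1 µM to trigger aggregation, measured by aggregometer; result given as % reduction in haTRAP-induced aggregation at the stated dose and time.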

Cynomolgus monkey [5] = experiment: AUC (0 to 24 hrs) in cynomolgus monkey plasma assessed as M+16 hydroxy metabolite at 3 mg/kg, po; assay type: ADME, organism-based, Macaca fascicularis; parameters: time < 24 hr, dose 3 mg/kg, route oral; settings: in vivo
[6] = AUC (0 to 24 hrs) in cynomolgus monkey plasma at 3 mg/kg, po; assay type: ADME, organism-based, Macaca fascicularis; parameters: time < 24 hr, dose 3 mg/kg, route oral
Cynomolgus monkey [7] = experiment: Ex-vivo inhibition of PAR1 in cynomolgus monkey assessed as inhibition of haTRAP-induced platelet aggregation at 0.3 mg/kg, po by aggregometry; assay type: functional, organism-based; parameters: dose 0.3 mg/kg; settings: Macaca fascicularis; method in brief: as §1
[8] = Oral bioavailability in cynomolgus monkey at 1 mg/kg; assay type: ADME, organism-based, Macaca fascicularis; settings: in vivo
Method in brief: (§2)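 Full cynomolgus PK study: 1 mg/kg oral in 0.4% methylcellulose and 1 mg/kg intravenous in 20% HPBCD; AUC, oral Cmax, Tmax, half-life, Vd(ss) and clearance derived from plasma concentrations.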

[9] = Half life in cynomolgus monkey at 1 mg/kg, po and 1 mg/kg, iv; assay type: ADME, organism-based, Macaca fascicularis; settings: in vivo; method in brief: as §2
[10] = Clearance in cynomolgus monkey at 1 mg/kg, po and 1 mg/kg, iv; assay type: ADME, organism-based, Macaca fascicularis; settings: in vivo; method in brief: as §2
[11] = Cmax in cynomolgus monkey at 1 mg/kg, po; assay type: ADME, organism-based, Macaca fascicularis; parameters: dose 1 mg/kg, route oral; settings: in vivo; method in brief: as §2
[12] = Volume of distribution at steady state in cynomolgus monkey at 1 mg/kg, po and 1 mg/kg, iv; assay type: ADME, organism-based, Macaca fascicularis; settings: in vivo, read-out: Vdss; method in brief: as §2
Cynomolgus monkey [13] = experiment: Ex-vivo inhibition of PAR1 in cynomolgus monkey assessed as inhibition of haTRAP-induced platelet aggregation at 1 mg/kg, po at 24 hrs by aggregometry; assay type: functional; settings: Macaca fascicularis; method in brief: as §1
[14] = AUC (0 to 24 hrs) in cynomolgus monkey at 1 mg/kg, po and 1 mg/kg, iv; assay type: ADME, organism-based, Macaca fascicularis; settings: plasma; method in brief: as §2
[15] = Tmax in cynomolgus monkey at 1 mg/kg, po and 1 mg/kg, iv; assay type: ADME, organism-based, Macaca fascicularis; settings: in vivo; method in brief: as §2
[16] = Cmax in cynomolgus monkey plasma at 3 mg/kg, po; assay type: ADME, organism-based, Macaca fascicularis; parameters: dose 3 mg/kg, route oral
Cynomolgus monkey [17] = experiment: Cmax in cynomolgus monkey plasma assessed as M+16 hydroxy metabolite at 3 mg/kg, po; assay type: ADME, organism-based, Macaca fascicularis; parameters: dose 3 mg/kg, route oral; settings: in vivo
Liver microsomes = experiment: Prodrug activation in rat liver microsomes assessed as (3R,3aR,4S,5R,6S,7aS)-5-ethyl-4-((E)-2-(5-(3-fluorophenyl)pyridin-2-yl)vinyl)-7a-hydroxy-3,6-dimethylhexahydroisobenzofuran-1(3H)-one formation; parameters: species or system Microsome

Compound | IC50 [2] [nM] | AUC(0-t) at 6 h [3] [ng·h/mL] | inhibition in vivo at 3 mg/kg (Cynomolgus monkey [4]) [%] | other results
CC[C@H]1[C@H](/C=C/c2ccc(-c3cccc(OC)c3)cn2)[C@@H]2[C@@H](C)OC(=O)[C@]2(O)C[C@@H]1C.Cl |  |  |  | AUC(0-t) at 24 h [1]: 1210 ng·h/mL
CC[C@H]1[C@H](/C=C/c2ccc(-c3ccccc3Cl)cn2)[C@@H]2[C@@H](C)OC(=O)[C@@H]2C[C@@H]1C | 25 |  |  | 
CC[C@H]1[C@H](/C=C/c2ccc(-c3cccc(C)c3)cn2)[C@@H]2[C@@H](C)OC(=O)[C@]2(O)C[C@@H]1C | 35 | 203 |  | 
CC[C@H]1[C@H](/C=C/c2ccc(-c3ccc(OC)cc3)cn2)[C@@H]2[C@@H](C)OC(=O)[C@]2(O)C[C@@H]1C | 451 |  |  | 
CC[C@H]1[C@H](/C=C/c2ccc(-c3cc(Cl)ccc3Cl)cn2)[C@@H]2[C@@H](C)OC(=O)[C@@H]2C[C@@H]1C | 513 |  |  | 
CC[C@H]1[C@H](/C=C/c2ccc(-c3cccnc3)cn2)[C@@H]2[C@@H](C)OC(=O)[C@]2(O)C[C@@H]1C [listing 1 of 2 here] | 49 | 1900 |  | 
CC[C@H]1[C@H](/C=C/c2ccc(-c3ccccc3C)cn2)[C@@H]2[C@@H](C)OC(=O)[C@@H]2C[C@@H]1C | 20 |  |  | 
CC[C@H]1[C@H](/C=C/c2ccc(-c3cccnc3)cn2)[C@@H]2[C@@H](C)OC(=O)[C@]2(O)C[C@@H]1C [listing 2 of 2 here] |  |  | 45 | 
CC[C@H]1[C@H](/C=C/c2ccc(-c3cccc(Cl)c3Cl)cn2)[C@@H]2[C@@H](C)OC(=O)[C@@H]2C[C@@H]1C | 13 | 1150 | 95 | AUC (Cynomolgus monkey [5]): 813 ng·h/mL; AUC(0-t) at 24 h [6]: 573 ng·h/mL
CC[C@H]1[C@H](/C=C/c2ccc(-c3cccc(Cl)c3)cn2)[C@@H]2[C@@H](C)OC(=O)[C@@H]2C[C@@H]1C | 28 |  |  | 
CC[C@H]1[C@H](/C=C/c2ccc(-c3ccoc3)cn2)[C@@H]2[C@@H](C)OC(=O)[C@]2(O)C[C@@H]1C.Cl |  |  | 35 | AUC(0-t) at 24 h [6]: 4110 ng·h/mL
CC[C@H]1[C@H](/C=C/c2ccc(-c3cccc(OC)c3)cn2)[C@@H]2[C@@H](C)OC(=O)[C@]2(O)C[C@@H]1C | 18 | 2440 |  | 
CC[C@H]1[C@H](/C=C/c2ccc(-c3ccccc3F)cn2)[C@@H]2[C@@H](C)OC(=O)[C@@H]2C[C@@H]1C | 22 | 852 | 45 | 
CC[C@H]1[C@H](/C=C/c2ccc(-c3ccccc3)cn2)[C@@H]2[C@@H](C)OC(=O)[C@]2(O)C[C@@H]1C |  |  |  | inhibition (Cynomolgus monkey [7]): Active; inhibition (Cynomolgus monkey [4]): Active
CC[C@H]1[C@H](CCc2ccc(-c3cccc(C(F)(F)F)c3)cn2)[C@@H]2[C@@H](C)OC(=O)[C@@H]2C[C@@H]1C | 225 |  |  | 
CC[C@H]1[C@H](/C=C/c2ccc(-c3ccsc3)cn2)[C@@H]2[C@@H](C)OC(=O)[C@]2(O)C[C@@H]1C.Cl |  |  | 90 | AUC(0-t) at 24 h [6]: 4740 ng·h/mL
CC[C@H]1[C@H](/C=C/c2ccc(-c3ccccc3)cn2)[C@@H]2[C@@H](C)OC(=O)[C@]2(O)C[C@@H]1C.Cl |  |  |  | bioavailability [8]: 78%; half-life [9]: 10.7 h; clearance [10]: 3.3 mL/min/kg; Cmax [11]: 397 ng/mL; Vd [12]: 1.5 L/kg; inhibition in vivo at 1 mg/kg (Cynomolgus monkey [13]): 65%; AUC(0-t) [14]: 3980 ng·h/mL; Tmax [15]: 1 h; AUC(0-t) at 24 h [1]: 3820 ng·h/mL
CC[C@H]1[C@H](/C=C/c2ccc(-c3cccc(F)c3)cn2)[C@@H]2[C@@H](C)OC(=O)[C@@H]2C[C@@H]1C | 15 | 230 | 100 | Cmax [16]: 62 ng/mL; AUC (Cynomolgus monkey [5]): 1400 ng·h/mL; AUC(0-t) at 24 h [6]: 451 ng·h/mL; Cmax (Cynomolgus monkey [17]): 98 ng/mL; inhibition in vivo at 1 mg/kg (Cynomolgus monkey [13]): 69%; Drug metabolism (Liver microsomes): Active
